In ChEMBL document CHEMBL1800073, “Inhibition of 1-deoxy-D-xylulose-5-phosphate reductoisomerase by lipophilic phosphonates: SAR, QSAR, and crystallographic studies” (J Med Chem, 2011):
Calls of active or inactive are those of the source. The rule behind the calls is not given here.

Tests used:
Escherichia coli = assay: Inhibition of Escherichia coli recombinant DXR using DXP as substrate and MgCl2 as cofactor at 100 uM preincubated for 10 mins
Summary of the method: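 Purified recombinant EcDXR (10 nM) with 2 mM MgCl2, 50 µM NADPH, 50 mM HEPES pH 7.5, 25 µg/mL BSA. Inhibitor pre-incubated with enzyme 10 min at 30 °C; reaction started with 100 µM DXP; NADPH consumption followed at 340 nm.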

[1] = molecular target: T1, 1-deoxy-D-xylulose 5-phosphate reductoisomerase (Mycobacterium tuberculosis) (UniProt P9WNS1); assay: Inhibition of Mycobacterium tuberculosis recombinant DXR expressed in Escherichia coli BL21 (DE3) using DXP as substrate and MgCl2 as cofactor at 100 uM preincubated for 10 mins
T1 sequence (whole entry): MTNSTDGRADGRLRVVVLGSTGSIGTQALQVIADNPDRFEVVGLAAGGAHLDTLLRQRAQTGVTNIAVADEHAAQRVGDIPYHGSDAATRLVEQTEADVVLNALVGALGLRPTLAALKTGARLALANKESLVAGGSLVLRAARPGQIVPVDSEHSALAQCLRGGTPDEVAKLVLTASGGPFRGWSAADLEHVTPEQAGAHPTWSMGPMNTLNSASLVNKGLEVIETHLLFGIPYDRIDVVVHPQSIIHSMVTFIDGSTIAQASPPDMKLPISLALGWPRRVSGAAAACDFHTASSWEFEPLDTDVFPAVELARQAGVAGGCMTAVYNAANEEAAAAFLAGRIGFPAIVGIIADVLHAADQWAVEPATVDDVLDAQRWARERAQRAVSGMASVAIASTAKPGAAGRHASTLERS
Summary of the method: (§1)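 Assay used 50 nM enzyme in 50 mM HEPES pH 7.6 with 4 mM MgCl2, 50 µM NADPH and 25 µg/mL BSA, plus 100 µM DXP added after a 10 min, 30 °C preincubation. IC50 came from initial velocities, at least three experiments.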

[2] = Inhibition of Escherichia coli recombinant DXR using DXP as substrate and MgCl2 as cofactor preincubated for 10 mins
Summary of the method: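 Purified enzyme at 10 nM in 50 mM HEPES pH 7.5 with 2 mM MgCl2, 50 µM NADPH and 25 µg/mL BSA. Inhibitor was preincubated with the enzyme for 10 min at 30 °C, then 100 µM DXP was added. IC50 came from dose-response fits of initial velocities, at least three experiments.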

[3] = molecular target: T2, 1-deoxy-D-xylulose 5-phosphate reductoisomerase (Mycobacterium tuberculosis, UniProt P9WNS1); assay: Inhibition of Mycobacterium tuberculosis recombinant DXR expressed in Escherichia coli BL21 (DE3) using DXP as substrate and MgCl2 as cofactor preincubated for 10 mins; summary of the method: as §1
T2 sequence (P9WNS1 whole entry): T1 sequence (whole entry)

[4] = Inhibition of DXR

SMILES | inhibition (Escherichia coli) | inhibition [1] | pKi [2] | Ki [2] | Ki [3] | IC50 [4]
O=C(Cc1ccccn1)NO | inactive | inactive | 3.52 | – | – | –
O=P(O)(O)Cc1cc(-c2ccc(F)cc2)ccn1 | – | inactive | 5.46 | 3.5 µM | – | –
O=P(O)(O)CCc1ccccn1 | – | inactive | 4.73 | 18.6 µM | – | –
O=P(O)(O)Cc1ccc(-c2ccccc2)cn1 | – | – | 6.38 | 0.42 µM | 3.2 µM | –
O=P(O)(O)Cc1ccc(-c2ccc(Cl)cc2)cn1 | – | inactive | 5.8 | 1.6 µM | – | –
O=S(=O)(O)Cc1ccc(-c2ccccc2)cn1 | inactive | inactive | < 3.52 | – | – | –
O=P(O)(O)CCCc1ccccn1 | – | inactive | 5.02 | 9.5 µM | – | –
O=P(O)(O)Cc1cccc(Br)n1 | – | inactive | 5.46 | 3.6 µM | – | –
O=P(O)(O)Cc1ccc(Cl)c(Cl)c1 | inactive | inactive | 3.52 | – | – | –
O=P(O)(O)Cc1cccc(-c2ccccc2)n1 | – | inactive | 5.46 | 3.5 µM | – | –
O=P(O)(O)C(Nc1nccc2ccccc12)P(=O)(O)O | – | – | – | 6.3 µM | – | 4 µM
O=P(O)(O)CCc1ccccc1O | inactive | inactive | 3.52 | – | – | –
O=P(O)(O)Cc1ccccn1 [PYRIDIN-2-YLMETHYLPHOSPHONIC ACID] | – | – | 5.64 | 2.3 µM | 1.6 µM | –
O=C(Cc1ccc(-c2ccccc2)cn1)NO | inactive | inactive | < 3.52 | – | – | –
O=P(O)(O)Cc1cnccn1 | – | inactive | 4.95 | 11.2 µM | – | –
O=CN(O)CCC(c1ccc(Cl)c(Cl)c1)P(=O)(O)O (centres undefined) | – | – | 7.24 | 0.058 µM | 1.2 µM | –
CC(=O)N(O)CCCP(=O)(O)O [FR-900098] | – | – | 7.72 | 0.019 µM | 0.13 µM | –
CC(=O)N(O)CCC(c1ccc(Cl)c(Cl)c1)P(=O)(O)O (racemic) | – | – | 7.44 | 0.036 µM | 1.5 µM | –
O=P(O)(O)Cc1ccc2ccccc2n1 | – | – | 5.1 | 7.9 µM | 6.9 µM | –
O=P(O)(O)Cc1ccc(-c2ccc(F)cc2)cn1 | – | – | 5.96 | 1.1 µM | 50.7 µM | –
O=C(O)Cc1ccc(-c2ccccc2)cn1 | inactive | inactive | < 3.52 | – | – | –
O=C(O)c1ccc(-c2ccccc2)cn1 | inactive | inactive | < 3.52 | – | – | –
O=P(O)(O)Cc1cc(-c2ccccc2)ccn1 | – | – | 5.96 | 1.1 µM | 6.9 µM | –
O=P(O)(O)Cc1ccc(O)cn1 | – | – | 6.15 | 0.7 µM | 17.3 µM | –

SMILES | inhibition (Escherichia coli) | inhibition [1] | pKi [2] | Ki [2] | Ki [3] | IC50 [4]
Cc1ccc(-c2ccc(CP(=O)(O)O)nc2)cc1 | – | inactive | 5.41 | 3.9 µM | – | –
O=P(O)(O)Cc1ccncn1 | – | – | 5.46 | 3.5 µM | 12.4 µM | –
O=P(O)(O)C(Nc1ccc(Cl)cn1)P(=O)(O)O | – | inactive | – | 15.3 µM | – | 7 µM
O=C(O)Cc1cccnc1 | inactive | inactive | < 3.52 | – | – | –
O=P(O)(O)Cc1cccnc1 | – | inactive | 5.3 | 5 µM | – | –
O=P(O)(O)Cc1ccccc1 [BENZYLPHOSPHONIC ACID] | inactive | inactive | 3.52 | – | – | –
O=P(O)(O)c1ccccc1 [PHENYLPHOSPHONIC ACID] | inactive | inactive | 3.52 | – | – | –
O=C(O)c1ccccn1 [2-PICOLINIC ACID] | inactive | inactive | 3.52 | – | – | –
O=C(O)Cc1ccccn1 | inactive | inactive | 3.52 | – | – | –
O=P(O)(O)CCc1ccccc1 | inactive | inactive | 3.52 | – | – | –
O=C(NO)c1ccccn1 | inactive | inactive | < 3.52 | – | – | –
O=P(O)(O)Cc1cc(Br)ccn1 | – | – | 5.46 | 3.5 µM | 32.7 µM | –
O=P(O)(O)Cc1cccc(O)c1O | inactive | inactive | 3.52 | – | – | –
O=P(O)(O)Cc1ccc(-c2ccc3ccccc3c2)cn1 | – | inactive | 4.86 | 13.9 µM | – | –
O=P(O)(O)Cc1ccncc1 | – | – | 5.46 | 3.5 µM | 6.8 µM | –
O=c1ccc(-c2ccccc2)cn1O [1-HYDROXY-5-PHENYLPYRIDIN-2(1H)-ONE] | – | – | – | 0.7 µM | 21.8 µM | –
O=c1cccc(CCP(=O)(O)O)[nH]1 | inactive | inactive | 3.52 | – | – | –
O=C(O)Cc1ccncc1 | inactive | inactive | 3.52 | – | – | –
O=P(O)(O)Cc1ccc(OCc2ccccc2)cn1 | inactive | inactive | 3.52 | – | – | –
O=P(O)(O)Cc1ccc(Br)cn1 | – | – | 5.17 | 6.7 µM | 45.2 µM | –
O=c1ccc(CP(=O)(O)O)cn1O | inactive | inactive | 3.52 | – | – | –
COc1cccc(-c2ccc(CP(=O)(O)O)nc2)c1 | – | inactive | 5.46 | 3.6 µM | – | –
O=P(O)(O)c1ccccn1 | inactive | inactive | 3.52 | – | – | –
